# Source: PubChem BioAssay
# Many of the other results were omitted from the sample, so hits are more common in it than they were.
# T cruzi repl – T. cruzi replication inhibition. T. cruzi beta-gal in NIH3T3, luminescence, 90 h. inhibition, % (concentration not given with the values). hit rate 1.4% among 300,000;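 active = mean inhibition across valid replicates above about 55%, limit read from the data; inconclusive = mean below that limit but half or more replicates reach it; inactive = mean below it, under half of replicates reach it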;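 note: signal also drops with host cell toxicity which is not excluded here; 0% = plate median of DMSO wells and 100% = zero luminescence signal; higher percent means less beta-gal luminescence so fewer parasites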
#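 Test system: β-gal T. cruzi (Tulahuen C4) inside NIH/3T3 cells / Quantity: 5,000 cells/well / Measured by: luminescence from GalScreen with 0.05% NP40, read after 60 min / Medium: DMEM plus 2% FBS / Measure: parasite load inhibition, % / Reagent: Tulahuen C4 trypomastigotes, 5000/well / Schedule: co-culture of at least 90 h after 3 h attachment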
# DTT redox prof – compounds producing H2O2 with reducing agent – biochemical, NIH compound library profiling, artefact control for MLSCN library redox annotation, primary screen | DTT-dependent redox cycling H2O2, phenol red/HRP absorbance; 100% = 100 µM peroxide control, 0% = buffer | activation, % at 10 µM | hit rate 0.03% among 200,000 | AID 878;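 active = activation of at least 50% relative to the plate's high and low controls in the primary single-dose screen; inactive = activation below 50%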;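 note: compound incubated with DTT at 0.8 mM final as the reducing agent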
# Lmaj promast – reduces viability of Leishmania major promastigotes | hit rate 9% among 200,000 | resazurin fluorescence viability | inhibition, % at 10 µM | AID 1063; in the data active = inhibition above about 50%;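 note: promastigotes grown with compound for 44 hours at 28 °C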
# Lipid droplet – hepatic lipid droplet formation modulation; hit rate 0.4% among 240,000; AML12 mouse hepatocytes, oleate lipid droplets, BODIPY imaging; inhibition, % at 6.5 µM;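 active = lipid droplet intensity inhibited by at least 50%, with more than 500 cells counted; inconclusive = wells with under 300 cells, treated as cytotoxic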
#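 Material – mouse AML12 hepatocyte cell line, fixed after treatment · Compound dosing – one dose, 6.5 µM compound · Times – compound with oleate, overnight · Measured by – Image-based BODIPY and DAPI two-channel analysis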
# MPTP inh – blocks calcium-induced mitochondrial swelling | isolated mouse mitochondria, Ca2+ swelling absorbance, 30 min | inhibition, % at 10 µM | hit rate 1.4% among 360,000;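 active = inhibition of 50% or more, scaled per plate between neutral and stimulator controls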;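 note: 0% = DMSO wells given calcium and 100% = 1 mM EGTA wells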
# MPTP counter – mitochondrial membrane potential, counter-screen; shares compounds with MPTP inh; isolated mitochondria, Rhodamine 123 fluorescence; inhibition, % at 10 µM; hit rate 78% among 5,000; AID 624504; in the data active = inhibition above about 22%;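 note: 0% = DMSO vehicle and 100% = positive control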
# MPTP abs DR – dose response confirmation of mitochondrial permeability transition pore inhibitors; shares compounds with MPTP inh; isolated mitochondria swelling, absorbance; IC50, µM; hit rate 58% among 780; in the data active = IC50 below about 20 µM
# MPTP counter DR – active in counter-screen for permeability transition pore inhibitors; shares compounds with MPTP inh; isolated mitochondria counterscreen, fluorescence read-out; IC50, µM; hit rate 49% among 780; AID 651564; in the data active = IC50 below about 80 µM
# An asterisk follows results filed as active; i = inactive; ? = inconclusive; . = no result shown.
SMILES,T cruzi repl,DTT redox prof,Lmaj promast,Lipid droplet,MPTP inh,MPTP counter,others
O=C(CSc1ncnc2ccccc12)c1ccc2c(c1)OCCO2,-2,1,4,8,58*,65*,
Cc1ccc(Nc2nc(N)nc(CN3CCN(Cc4ccc5c(c4)OCO5)CC3)n2)cc1C,19,0,34,-1,0,.,
Cc1ccc2cc(CN(CCN(C)C)C(=O)Nc3ccc(Cl)cc3)c(=O)[nH]c2c1,14,1,29,-34,92*,100*,
COC(=O)CN1C(=S)N(c2ccc(F)cc2)C(=O)C1CC(=O)Nc1ccccc1 (stereo not drawn),-12,0,-11,2,-1,.,
S=C(Nc1cccc(Cl)c1)Nc1cccc2cnccc12,.,1,9,-2,97*,99*,
Cc1cc(C(=O)CSc2nnc(-c3ccccc3F)o2)c(C)n1Cc1cccs1,-5,-1,-6,.,54*,29*,
C=CCNC(=O)COc1ccc(S(=O)(=O)NC2CCCCC2)cc1,-4,1,-5,-2,-2,.,
O=C(O)c1cccc(S(=O)(=O)Nc2ccc(O)c(Sc3nc4ccccc4s3)c2)c1,-8,1,-5,1,-3,.,
COc1cc(NS(=O)(=O)c2ccc(-n3cccn3)cc2)cc(OC)c1,.,.,.,.,60*,71*,
O=C(O)/C=C/C(=O)Nc1ccc(OCc2ccccc2)cc1,-3,.,.,-2,2,.,
O=C(CSc1nc(-c2ccccc2)cc(=O)[nH]1)Nc1ccc(F)c(F)c1,-10,.,.,-12,2,.,
O=C(Nc1ccc(Cc2ccncc2)cc1)c1ccc(Cl)c([N+](=O)[O-])c1,11,1,-3,.,54*,75*,
CCCOC(=S)NC(=O)c1sc2ccccc2c1Cl,-10,0,-5,.,-1,.,
O=C(Nc1nc2ccc(F)cc2s1)C1CCN(S(=O)(=O)c2cc([N+](=O)[O-])ccc2Cl)CC1,49,0,99*,-44,96*,84*,
CCCCCCC[C@@H](C/C=C/CCC(=O)N(C)C/C(=C/Cl)C/C(=C\C(=O)N1C[C@H](O)CC1=O)OC)OC,.,.,.,.,74*,102*,
O=C(Cc1ccc(Br)cc1)Nc1ncc([N+](=O)[O-])s1,60*,.,.,-23,74*,82*,
O[C@@H]1CN(Cc2ccc(-n3cccn3)cc2)CC[C@H]1N1CCN(c2ccccc2F)CC1,21,.,.,0,69*,59*,
CCCCN1C[C@H](CSC)[C@@H](CC(=O)Nc2ccc(OC)cc2)C1=O,.,.,.,.,0,.,
Cn1c(N)c(C(=O)COC(=O)C2(c3ccc(F)cc3)CCCC2)c(=O)n(C)c1=O,-10,-2,0,0,-1,.,
COc1cc(OC)cc(-c2nn[nH]n2)c1,12,0,-1,-1,-1,.,
Cc1cc(C)cc(NC(=O)C2(c3ccccc3)CC2(Cl)Cl)c1 (stereo not drawn),27,3,9,.,71*,76*,
c1ccc(-c2nc3ccccc3[nH]2)cc1,-13,.,.,-6,0,.,
C=CCNc1oc(-c2ccco2)nc1S(=O)(=O)c1ccccc1,-8,.,.,2,0,.,
CCCCc1ccc(NC(=S)NCc2cccs2)cc1,69*,-3,16,.,84*,80*,
Cc1cc(C)n(-c2ccc(C(=O)N3CCN(S(=O)(=O)c4ccc(Br)cc4Cl)CC3)cc2)n1,.,.,.,.,1,.,
Cc1cc2nnc(SCC(=O)NCC(c3ccccc3)N(C)C)n2c2ccccc12 (stereo not drawn),12,.,.,-6,0,.,
COc1cc(-c2[nH]ncc2CN2CCN(c3cccc(C)n3)CC2)cc(OC)c1OC,20,.,.,1,0,.,
